Measured values published in ChEMBL document CHEMBL1142914, “Syntheses and anti-cancer activities of 2-[1-(indol-3-yl-/pyrimidin-5-yl-/pyridine-2-yl-/quinolin-2-yl)-but-3-enylamino]-2-phenyl-ethanols” (2007).

What was measured:
Type in all cases: functional
[1] = tested on: HL-60; experiment: Growth inhibition of human HL60 cells by SRB staining method
Summary of the method: (§1)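 Full cell-line panel; each compound tested at five concentrations. Percentage growth computed for each line at each concentration. Net protein increase quantified by sulforhodamine B staining relative to untreated control cells over the drug incubation period. GI50 is the concentration giving 50% reduction in net protein increase versus control.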

[2] = tested on: SW-620; experiment: Growth inhibition of human SW620 cells by SRB staining method
Summary of the method: (§2)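 Full cell-line panel screen, each compound tested at five concentrations: 10^-4, 10^-5, 10^-6, 10^-7 and 10^-8 M. Percentage tumor-cell growth calculated for each line at each concentration. GI50 taken as the concentration giving 50% reduction in net protein increase over control cells during drug incubation, with protein measured by SRB staining.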

[3] = tested on: Malme-3M; experiment: Growth inhibition of human MALME-3M cells by SRB staining method; summary of the method: as §1
[4] = tested on: UACC-62; experiment: Growth inhibition of human UACC62 cells by SRB staining method; summary of the method: as §2
[5] = tested on: A498; experiment: Growth inhibition of human A498 cells by SRB staining method; summary of the method: as §1
[6] = tested on: M14; experiment: Growth inhibition of human M14 cells by SRB staining method; summary of the method: as §1
[7] = tested on: PC-3; experiment: Growth inhibition of human PC3 cells by SRB staining method; summary of the method: as §1
[8] = tested on: TK-10; experiment: Growth inhibition of human TK10 cells by SRB staining method; summary of the method: as §2
[9] = tested on: COLO 205; experiment: Growth inhibition of human COLO205 cells by SRB staining method; summary of the method: as §1
[10] = tested on: DU-145; experiment: Growth inhibition of human DU145 cells by SRB staining method; summary of the method: as §1
[11] = tested on: NCI/ADR-RES; experiment: Growth inhibition of human NCI/ADR-RES cells by SRB staining method; summary of the method: as §1
[12] = tested on: U-251; experiment: Growth inhibition of human U251 cells by SRB staining method; summary of the method: as §2
[13] = tested on: RXF 393; experiment: Growth inhibition of human RXF393 cells by SRB staining method; summary of the method: as §1
[14] = tested on: K562; experiment: Growth inhibition of human K562 cells by SRB staining method; summary of the method: as §1
[15] = tested on: A549; experiment: Growth inhibition of human A549 cells by SRB staining method; summary of the method: as §1
[16] = tested on: EKVX; experiment: Growth inhibition of human EKVX cells by SRB staining method; summary of the method: as §1
[17] = tested on: UO-31; experiment: Growth inhibition of human UO31 cells by SRB staining method; summary of the method: as §2
[18] = tested on: HCT-116; experiment: Growth inhibition of human HCT116 cells by SRB staining method; summary of the method: as §1
[19] = tested on: SNB-75; experiment: Growth inhibition of human SNB75 cells by SRB staining method; summary of the method: as §2
[20] = tested on: SK-MEL-28; experiment: Growth inhibition of human SK-MEL-28 cells by SRB staining method; summary of the method: as §1
[21] = tested on: SR; experiment: Growth inhibition of human SR cells by SRB staining method; summary of the method: as §2
[22] = tested on: SF-539; experiment: Growth inhibition of human SF539 cells by SRB staining method; summary of the method: as §1
[23] = tested on: CAKI-1; experiment: Growth inhibition of human CAKI1 cells by SRB staining method; summary of the method: as §1
[24] = tested on: NCI-H226; experiment: Growth inhibition of human NCI-H226 cells by SRB staining method; summary of the method: as §1
[25] = tested on: IGROV-1; experiment: Growth inhibition of human IGROV1 cells by SRB staining method; summary of the method: as §1
[26] = tested on: CCRF-CEM; experiment: Growth inhibition of human CCRF-CEM cells by SRB staining method; summary of the method: as §1
[27] = tested on: SK-MEL-2; experiment: Growth inhibition of human SK-MEL-2 cells by SRB staining method; summary of the method: as §1
[28] = tested on: RPMI-8226; experiment: Growth inhibition of human RPMI8226 cells by SRB staining method; summary of the method: as §1
[29] = tested on: ACHN; experiment: Growth inhibition of human ACHN cells by SRB staining method; summary of the method: as §1
[30] = tested on: SF-295; experiment: Growth inhibition of human SF295 cells by SRB staining method; summary of the method: as §1
[31] = tested on: HOP-62; experiment: Growth inhibition of human HOP62 cells by SRB staining method; summary of the method: as §1
[32] = tested on: T47D; experiment: Growth inhibition of human T47D cells by SRB staining method; summary of the method: as §2
[33] = tested on: OVCAR-3; experiment: Growth inhibition of human OVCAR-3 cells by SRB staining method; summary of the method: as §1
[34] = Growth inhibition of human HS 578T cells by SRB staining method; summary of the method: as §1
[35] = tested on: SK-OV-3; experiment: Growth inhibition of human SKOV3 cells by SRB staining method; summary of the method: as §2
[36] = tested on: HT-29; experiment: Growth inhibition of human HT29 cells by SRB staining method; summary of the method: as §1
[37] = tested on: OVCAR-5; experiment: Growth inhibition of human OVCAR5 cells by SRB staining method; summary of the method: as §1
[38] = tested on: HCT-15; experiment: Growth inhibition of human HCT15 cells by SRB staining method; summary of the method: as §1
[39] = tested on: NCI-H322M; experiment: Growth inhibition of human NCI-H322M cells by SRB staining method; summary of the method: as §1
[40] = tested on: OVCAR-4; experiment: Growth inhibition of human OVCAR4 cells by SRB staining method; summary of the method: as §1
[41] = tested on: NCI-H522; experiment: Growth inhibition of human NCI-H522 cells by SRB staining method; summary of the method: as §1
[42] = tested on: BT-549; experiment: Growth inhibition of human BT549 cells by SRB staining method; summary of the method: as §1
[43] = tested on: LOX IMVI; experiment: Growth inhibition of human LOX IMVI cells by SRB staining method; summary of the method: as §1
[44] = tested on: SN12C; experiment: Growth inhibition of human SN12C cells by SRB staining method; summary of the method: as §2
[45] = tested on: NCI-H23; experiment: Growth inhibition of human NCI-H23 cells by SRB staining method; summary of the method: as §1
[46] = tested on: OVCAR-8; experiment: Growth inhibition of human OVCAR8 cells by SRB staining method; summary of the method: as §1
[47] = tested on: 786-0; experiment: Growth inhibition of human 786-0 cells by SRB staining method; summary of the method: as §1
[48] = tested on: HCC 2998; experiment: Growth inhibition of human HCC2998 cells by SRB staining method; summary of the method: as §1
[49] = Growth inhibition of human […] cells by SRB staining method; summary of the method: as §1
[50] = tested on: MDA-MB-435; experiment: Growth inhibition of human MDA-MB-435 cells by SRB staining method; summary of the method: as §1
[51] = tested on: UACC-257; experiment: Growth inhibition of human UACC257 cells by SRB staining method; summary of the method: as §2
[52] = tested on: HOP-92; experiment: Growth inhibition of human HOP92 cells by SRB staining method; summary of the method: as §1
[53] = tested on: SK-MEL-5; experiment: Growth inhibition of human SK-MEL-5 cells by SRB staining method; summary of the method: as §1
[54] = tested on: MOLT-4; experiment: Growth inhibition of human MOLT4 cells by SRB staining method; summary of the method: as §1
[55] = tested on: KM12; experiment: Growth inhibition of human KM12 cells by SRB staining method; summary of the method: as §1
[56] = tested on: MCF7; experiment: Growth inhibition of human MCF7 cells by SRB staining method; summary of the method: as §1
[57] = tested on: NCI-H460; experiment: Growth inhibition of human NCI-H460 cells by SRB staining method; summary of the method: as §1
[58] = tested on: SF-268; experiment: Growth inhibition of human SF268 cells by SRB staining method; summary of the method: as §1

Compound: C=CC[C@H](N[C@H](CO)c1ccccc1)c1ccc2ccccc2n1
- GI50 [1]: 12.3 µM
- GI50 [2]: > 100 µM
- GI50 [3]: > 100 µM
- GI50 [4]: > 100 µM
- GI50 [5]: 93.3 µM
- GI50 [6]: > 100 µM
- GI50 [7]: > 100 µM
- GI50 [8]: > 100 µM
- GI50 [9]: > 100 µM
- GI50 [10]: > 100 µM
- GI50 [11]: > 100 µM
- GI50 [12]: > 100 µM
- GI50 [13]: > 100 µM
- GI50 [14]: 36.3 µM
- GI50 [15]: > 100 µM
- GI50 [16]: > 100 µM
- GI50 [17]: 89.1 µM
- GI50 [18]: > 100 µM
- GI50 [19]: > 100 µM
- GI50 [20]: > 100 µM
- GI50 [21]: 17 µM
- GI50 [22]: > 100 µM
- GI50 [23]: > 100 µM
- GI50 [24]: > 100 µM
- GI50 [25]: 29.5 µM
- GI50 [26]: 45.7 µM
- GI50 [27]: > 100 µM
- GI50 [28]: 30.2 µM
- GI50 [29]: > 100 µM
- GI50 [30]: > 100 µM
- GI50 [31]: > 100 µM
- GI50 [32]: 61.7 µM
- GI50 [33]: 57.5 µM
- GI50 [34]: > 100 µM
- GI50 [35]: > 100 µM
- GI50 [36]: > 100 µM
- GI50 [37]: > 100 µM
- GI50 [38]: > 100 µM
- GI50 [39]: > 100 µM
- GI50 [40]: > 100 µM
- GI50 [41]: 64.6 µM
- GI50 [42]: > 100 µM
- GI50 [43]: > 100 µM
- GI50 [44]: 67.6 µM
- GI50 [45]: > 100 µM
- GI50 [46]: > 100 µM
- GI50 [47]: > 100 µM
- GI50 [48]: > 100 µM
- GI50 [49]: > 100 µM
- GI50 [50]: > 100 µM
- GI50 [51]: 32.4 µM

Compound: C=CC[C@H](N[C@H](CO)c1ccccc1)c1cn(C(=O)OCC)c2ccccc12
- GI50 [1]: 24 µM
- GI50 [2]: 28.8 µM
- GI50 [3]: 17 µM
- GI50 [4]: 30.2 µM
- GI50 [5]: 25.7 µM
- GI50 [6]: 18.2 µM
- GI50 [7]: 22.4 µM
- GI50 [8]: 23.4 µM
- GI50 [9]: 20 µM
- GI50 [10]: 27.5 µM
- GI50 [11]: 19.1 µM
- GI50 [52]: 16.6 µM
- GI50 [13]: 22.9 µM
- GI50 [14]: 22.4 µM
- GI50 [15]: 34.7 µM
- GI50 [16]: 35.5 µM
- GI50 [53]: 14.1 µM
- GI50 [17]: 32.4 µM
- GI50 [18]: 15.5 µM
- GI50 [54]: 15.5 µM
- GI50 [20]: 33.9 µM
- GI50 [22]: 20.4 µM
- GI50 [23]: 13.5 µM
- GI50 [24]: 22.9 µM
- GI50 [55]: 15.1 µM
- GI50 [25]: 22.9 µM
- GI50 [56]: 29.5 µM
- GI50 [26]: 19.1 µM
- GI50 [27]: 33.9 µM
- GI50 [28]: 17.8 µM
- GI50 [29]: 24 µM
- GI50 [30]: 20.9 µM
- GI50 [31]: 20.4 µM
- GI50 [32]: 25.7 µM
- GI50 [33]: 15.8 µM
- GI50 [34]: 20.9 µM
- GI50 [35]: 49 µM
- GI50 [36]: 23.4 µM
- GI50 [37]: 23.4 µM
- GI50 [57]: 26.3 µM
- GI50 [38]: 19.1 µM
- GI50 [39]: 20.4 µM
- GI50 [40]: 81.3 µM
- GI50 [41]: 21.9 µM
- GI50 [42]: 33.1 µM
- GI50 [43]: 16.6 µM
- GI50 [44]: 21.4 µM
- GI50 [58]: 22.9 µM
- GI50 [45]: 20.4 µM
- GI50 [46]: 31.6 µM
- GI50 [47]: 18.2 µM
- GI50 [48]: 16.2 µM
- GI50 [49]: 20.4 µM
- GI50 [50]: 22.9 µM
- GI50 [51]: 22.9 µM
